Source: ChEMBL document CHEMBL1147967, “Prodrug-based design, synthesis, and biological evaluation of N-benzenesulfonylpiperidine derivatives as novel, orally active factor Xa inhibitors” (Bioorg Med Chem, 2007)

Legend:
[1] = target: Coagulation factor X (Homo sapiens, UniProt P00742); test: Inhibition of human factor 10a
[2] = organism: Homo sapiens; test: Selectivity for human factor 10a over human thrombin
[3] = organism: Homo sapiens; test: Selectivity for human factor 10a over human trypsin
[4] = system: Mus musculus; test: Anticoagulant activity in ICR mouse plasma assessed as PT-prolongation at 100 mg/kg, po after 0.5 hrs relative to control; format: functional
In short: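 Male ICR mice (20–35 g), fasted overnight, were given compound orally by gastric tube at 100 mg/kg as a suspension in 0.5% methylcellulose. At 0.5 h, blood was drawn from the abdominal vena cava into 3.8% citrate, and platelet-poor plasma was prepared by centrifugation. PT was measured and expressed as percent change versus vehicle or normal plasma, mean ± SEM, n = 3.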

[5] = target: Trypsin (Homo sapiens, UniProt P07477+P07478+P35030); test: Inhibition of human trypsin; format: protein assay
[6] = system: Plasma; test: Anticoagulant activity in mouse plasma assessed as concentration required to double prothrombin time; format: functional
In short: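 Pooled citrated mouse plasma was incubated with diluted compound for 1 min at 37 °C. Brain thromboplastin PT reagent was then added to start clotting, and clot time was read on a coagulometer. The concentration doubling clotting time (CT₂) was estimated from each individual dose–response curve.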

[7] = target: Prothrombin (Homo sapiens, UniProt P00734); test: Inhibition of human thrombin
[8] = system: Plasma; test: Anticoagulant activity in human plasma assessed as concentration required to double prothrombin time; format: functional

Chain of Coagulation factor X (P00742 41-179 limits assumed): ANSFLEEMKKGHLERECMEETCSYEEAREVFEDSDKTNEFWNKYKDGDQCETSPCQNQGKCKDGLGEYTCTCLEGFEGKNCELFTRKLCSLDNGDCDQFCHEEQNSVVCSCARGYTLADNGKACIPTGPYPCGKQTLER
Chain of Coagulation factor X (P00742 235-488 limits assumed): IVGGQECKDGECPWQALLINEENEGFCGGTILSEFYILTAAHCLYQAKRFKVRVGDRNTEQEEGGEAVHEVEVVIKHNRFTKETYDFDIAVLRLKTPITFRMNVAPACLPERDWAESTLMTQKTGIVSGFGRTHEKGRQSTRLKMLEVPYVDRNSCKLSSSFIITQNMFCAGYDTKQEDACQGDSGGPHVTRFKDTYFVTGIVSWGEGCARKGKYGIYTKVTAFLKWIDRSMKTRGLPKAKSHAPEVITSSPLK

Structure (SMILES)	IC50 [1]	Selectivity ratio [2]	Selectivity ratio [3]	Activity [4]	IC50 [5]	Activity [6]	IC50 [7]	Activity [8]
CS(=O)(=O)N(Cc1ccc2ccc(C(=N)N)cc2c1)C1CCN(S(=O)(=O)c2ccc(Cl)c(Cl)c2)CC1	190 nM	> 7000	> 100	–	–	–	–	–
CS(=O)(=O)N(Cc1ccc2ccc(C(=N)N)cc2c1)C1CCN(c2ccncc2)CC1	90 nM	–	–	–	–	–	–	–
CCOC(=O)CS(=O)(=O)N(Cc1ccc2ccc(/C(N)=N\O)cc2c1)C1CCN(S(=O)(=O)c2cc(OC)ccc2OC)CC1	–	–	–	101%	–	–	–	–
Cc1cccc(S(=O)(=O)N2CCC(N(Cc3ccc4ccc(C(=N)N)cc4c3)S(C)(=O)=O)CC2)c1	250 nM	–	–	–	–	–	–	–
Cc1ccc(S(=O)(=O)N2CCC(N(Cc3ccc4ccc(C(=N)N)cc4c3)S(C)(=O)=O)CC2)cc1	> 100000 nM	> 7000	> 100	–	–	–	–	–
CS(=O)(=O)N(Cc1ccc2ccc(C(=N)N)cc2c1)C1CCN(S(=O)(=O)c2cc(Cl)ccc2Cl)CC1	65 nM	–	–	–	–	–	–	–
COc1ccc(Cl)cc1S(=O)(=O)N1CCC(N(Cc2ccc3ccc(C(=N)N)cc3c2)S(C)(=O)=O)CC1	39 nM	> 7000	> 100	–	–	–	–	–
CS(=O)(=O)N(Cc1ccc2ccc(C(=N)N)cc2c1)C1CCN(S(=O)(=O)c2cccc(Cl)c2)CC1	49 nM	–	–	–	–	–	–	–
CCOC(=O)CC(=O)N(C/C=C/c1cccc(/C(N)=N\O)c1)C1CCN(S(=O)(=O)c2cc(OC)ccc2OC)CC1	–	> 7000	> 100	187%	–	–	–	–
COc1ccc(OC)c(S(=O)(=O)N2CCC(N(C/C=C/c3cccc(C(=N)N)c3)C(=O)CC(=O)O)CC2)c1	13 nM	> 7000	> 100	104%	6000 nM	1.4 µM	> 100000 nM	0.55 µM
Cc1ccccc1S(=O)(=O)N1CCC(N(Cc2ccc3ccc(C(=N)N)cc3c2)S(C)(=O)=O)CC1	950 nM	> 7000	> 100	–	–	–	–	–
COc1ccc(OC)c(S(=O)(=O)N2CCC(N(C)Cc3ccc4ccc(C(=N)N)cc4c3)CC2)c1	590 nM	–	–	–	–	–	–	–
CS(=O)(=O)N(Cc1ccc2ccc(C(=N)N)cc2c1)C1CCN(C(=O)c2cccc(C#N)c2)CC1	> 100000 nM	> 7000	> 100	–	–	–	–	–
CS(=O)(=O)N(Cc1ccc2ccc(C(=N)N)cc2c1)C1CCN(S(=O)(=O)c2ccccc2)CC1	850 nM	–	–	–	–	–	–	–
CS(=O)(=O)N(Cc1ccc2ccc(C(=N)N)cc2c1)C1CCN(C(=O)c2cccc(Cl)c2)CC1	> 100000 nM	> 7000	> 100	–	–	–	–	–
CS(=O)(=O)N(Cc1ccc2ccc(C(=N)N)cc2c1)C1CCN(S(=O)(=O)c2cccc(Cl)c2Cl)CC1	560 nM	> 7000	> 100	–	–	–	–	–
COc1ccc(C)cc1S(=O)(=O)N1CCC(N(Cc2ccc3ccc(C(=N)N)cc3c2)S(C)(=O)=O)CC1	58 nM	> 7000	> 100	–	–	–	–	–
CS(=O)(=O)N(Cc1ccc2ccc(C(=N)N)cc2c1)C1CCN(Cc2cccc(Cl)c2)CC1	1700 nM	> 7000	> 100	–	–	–	–	–

Structure (SMILES)	IC50 [1]	Selectivity ratio [2]	Selectivity ratio [3]	Activity [4]	IC50 [5]	Activity [6]	IC50 [7]	Activity [8]
COc1ccc(OC)c(S(=O)(=O)N2CCC(N(Cc3ccc4ccc(C(=N)N)cc4c3)S(=O)(=O)CC(=O)O)CC2)c1	13 nM	> 7000	> 100	–	2700 nM	1.7 µM	> 100000 nM	0.55 µM
CS(=O)(=O)N(Cc1ccc2ccc(C(=N)N)cc2c1)C1CCN(S(=O)(=O)c2cc(Cl)sc2Cl)CC1	100 nM	–	–	–	–	–	–	–
CS(=O)(=O)N1CCC(N(Cc2ccc3ccc(C(=N)N)cc3c2)S(C)(=O)=O)CC1	> 100000 nM	> 7000	> 100	–	–	–	–	–
CS(=O)(=O)N(Cc1ccc2ccc(C(=N)N)cc2c1)C1CCN(S(=O)(=O)c2ccccc2Cl)CC1	350 nM	> 7000	> 100	–	–	–	–	–
CS(=O)(=O)N(Cc1ccc2ccc(C(=N)N)cc2c1)C1CCN(S(=O)(=O)c2cccc(C#N)c2)CC1	170 nM	–	–	–	–	–	–	–
COc1ccc(OC)c(S(=O)(=O)N2CCC(N(Cc3ccc4ccc(C(=N)N)cc4c3)S(C)(=O)=O)CC2)c1	11 nM	> 7000	> 100	–	1100 nM	–	> 100000 nM	–
CS(=O)(=O)N(Cc1ccc2ccc(C(=N)N)cc2c1)C1CCNCC1	> 100000 nM	> 7000	> 100	–	–	–	–	–
CS(=O)(=O)N(Cc1ccc2ccc(C(=N)N)cc2c1)C1CCN(Cc2cccc(C#N)c2)CC1	2300 nM	> 7000	> 100	–	–	–	–	–
CC(=N)N1CC[C@H](Oc2ccc([C@H](Cc3ccc4ccc(C(=N)N)cc4c3)C(=O)O)cc2)C1 [DX-9065A]	–	–	–	151%	3200 nM	4.9 µM	–	0.55 µM
CCOC(=O)CS(=O)(=O)N(C/C=C/c1cccc(/C(N)=N\O)c1)C1CCN(S(=O)(=O)c2cc(OC)ccc2OC)CC1	–	> 7000	> 100	116%	–	–	–	–
CS(=O)(=O)N(Cc1ccc2ccc(C(=N)N)cc2c1)C1CCN(S(=O)(=O)c2cccc(-c3ccccc3)c2)CC1	200 nM	–	–	–	–	–	–	–
COc1ccc(OC)c(S(=O)(=O)N2CCC(N(C/C=C/c3cccc(C(=N)N)c3)S(=O)(=O)CC(=O)O)CC2)c1	10 nM	> 7000	> 100	–	5300 nM	1.2 µM	> 100000 nM	0.47 µM
COc1ccc(OC)c(S(=O)(=O)N2CCC(N(Cc3ccc4ccc(C(=N)N)cc4c3)C(=O)CC(=O)O)CC2)c1	8.1 nM	> 7000	> 100	–	3700 nM	1.6 µM	> 100000 nM	0.56 µM
COc1ccc(OC)c(S(=O)(=O)N2CCC(N(Cc3ccc4ccc(C(=N)N)cc4c3)C(C)=O)CC2)c1	12 nM	> 7000	> 100	–	2500 nM	–	> 100000 nM	–
CS(=O)(=O)N(Cc1ccc2ccc(C(=N)N)cc2c1)C1CCN(S(=O)(=O)c2ccc(Cl)cc2)CC1	1600 nM	–	–	–	–	–	–	–
CS(=O)(=O)N(Cc1ccc2ccc(C(=N)N)cc2c1)C1CCN(S(=O)(=O)c2cccc(F)c2)CC1	800 nM	> 7000	> 100	–	–	–	–	–
CS(=O)(=O)N(Cc1ccc2ccc(C(=N)N)cc2c1)C1CCN(S(=O)(=O)c2c(Cl)cccc2Cl)CC1	> 100000 nM	> 7000	> 100	–	–	–	–	–
CCOC(=O)CC(=O)N(Cc1ccc2ccc(/C(N)=N\O)cc2c1)C1CCN(S(=O)(=O)c2cc(OC)ccc2OC)CC1	–	> 7000	> 100	109%	–	–	–	–
